Source: article PMC2233905 (The Journal of General Physiology, 2004)

Key:
[1] = system: K^+ current of rat sympathetic neurons; conditions: cited from earlier work
hEag1 channels [2] = molecular target: T1, hEag1 channels (Homo sapiens, UniProt O95259); test: Outside-out patch recordings of hEag1 currents; type: cell-based
T1 sequence (O95259 1-989): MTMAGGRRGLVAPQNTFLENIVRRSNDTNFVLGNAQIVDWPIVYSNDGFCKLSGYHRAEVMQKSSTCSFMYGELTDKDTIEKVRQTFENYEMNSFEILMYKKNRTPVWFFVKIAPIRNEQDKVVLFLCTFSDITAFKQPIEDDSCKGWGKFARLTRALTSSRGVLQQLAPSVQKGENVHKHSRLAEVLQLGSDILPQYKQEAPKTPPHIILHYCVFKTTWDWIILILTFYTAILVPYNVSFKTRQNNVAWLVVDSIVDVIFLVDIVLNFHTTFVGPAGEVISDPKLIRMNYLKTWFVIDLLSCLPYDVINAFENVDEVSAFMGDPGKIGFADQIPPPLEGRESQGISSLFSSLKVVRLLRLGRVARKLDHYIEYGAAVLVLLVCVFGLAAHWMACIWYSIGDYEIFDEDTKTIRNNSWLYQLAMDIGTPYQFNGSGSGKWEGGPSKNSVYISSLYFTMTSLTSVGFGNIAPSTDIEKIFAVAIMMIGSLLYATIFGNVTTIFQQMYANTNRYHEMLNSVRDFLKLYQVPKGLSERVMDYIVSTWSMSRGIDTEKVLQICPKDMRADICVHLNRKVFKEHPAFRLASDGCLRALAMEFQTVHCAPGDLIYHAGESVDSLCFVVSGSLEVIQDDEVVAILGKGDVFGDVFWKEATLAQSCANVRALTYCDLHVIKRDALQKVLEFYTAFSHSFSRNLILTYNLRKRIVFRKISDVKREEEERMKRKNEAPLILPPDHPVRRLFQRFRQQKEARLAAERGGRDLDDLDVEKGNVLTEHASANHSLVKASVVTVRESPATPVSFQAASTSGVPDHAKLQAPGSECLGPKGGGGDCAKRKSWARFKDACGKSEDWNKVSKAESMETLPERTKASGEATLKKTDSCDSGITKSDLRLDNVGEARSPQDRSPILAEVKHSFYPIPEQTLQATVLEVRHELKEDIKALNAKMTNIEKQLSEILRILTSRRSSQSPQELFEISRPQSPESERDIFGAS
Outline: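 Outside-out patches from hEag1-expressing cells at room temperature. Successive 6-s recordings at 80 mV; drug applied to the extracellular face for 2.5 s, then removed. Currents were divided point-wise by control traces, and the time course was fitted with a single exponential to give the block or equilibration time constant and the steady-state fraction blocked.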

hEag1 channels [3] = molecular target: T1, hEag1 channels; test: Whole-cell patch-clamp of hEag1 currents in stably transfected HEK-293 cells; type: cell-based
[4] = Ionization: pKa and calculated protonated fractions; type: physicochemical
Outline: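 Fractions of unprotonated, monoprotonated and diprotonated test compound were calculated from its two pKa values at pH 6.4, 7.4 and 8.4. The diprotonated percentage was 100 × [H+]2 divided by the summed-species denominator. Protonated fractions in the pH 7.4 recording solution were predicted the same way.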

melanoma cells = conditions: ref Gavrilova-Ruch et al., 2002; cited from earlier work
hEag1 channels [5] = molecular target: T1, hEag1 channels; test: Cell-attached patch recordings of hEag1 currents, drug in bath; type: cell-based; conditions: 140 mM external K+, 60 mV
Outline: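 hEag1-expressing cells grown 24–72 h on poly-L-lysine-coated coverslips; cell-attached patches at room temperature. Bath held 140 mM K+; pipette held control external solution (160 NaCl, 2.5 KCl, 2 CaCl2, 1 MgCl2, 10 HEPES, pH 7.4) without glucose. 1-s steps to 60 mV from −70 mV were recorded before, during and after washout of bath-applied drug.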

hEag1 channels [6] = molecular target: T1, hEag1 channels; test: Inside-out patch recordings of hEag1 currents; type: cell-based
Outline: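 Inside-out patches from hEag1-expressing cells at room temperature. Pipette: 145 NaCl, 5 KCl, 3 CaCl2, 1 MgCl2, 10 HEPES/NaOH pH 7.4. Successive 6-s pulses at 80 mV with drug applied for 2.5 s. Current ratios to preapplication traces were fitted with a single exponential to give the block time constant.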

[7] = 10 μM imipramine or 1 μM astemizole
[8] = 200 μM internal TEA, 80 mV, 10 μM imipramine or 1 μM astemizole
[9] = control, 80 mV, 10 μM imipramine or 1 μM astemizole

C[N+](C)(C)CCC=C1c2ccccc2CCc2ccccc21 [N-methyl-amitriptyline]
effect on whole-cell K+ current when included in the patch pipette ([1]; 50 μM in pipette, ref Wooltorton and Mathie (1995)): does not inhibit

C[N+](C)(C)CCCN1c2ccccc2CCc2ccccc21.[I-] [N-methyl-imipramine, N-methyl-imipramine iodide]
effect on current, applied to the extracellular side in outside-out patches (hEag1 channels [2]; 5 μM, external and internal pH 7.4): virtually no effect

CC[N+](CC)(CC)CC [TEA]
hEag1 current blocked (hEag1 channels [3]; 80 mV, 200 μM in the internal solution (unpublished data)): ~50% | hEag1 current blocked (hEag1 channels [3]; 80 mV, 7 mM in the external solution (unpublished data)): ~50%

CN(C)CCC=C1c2ccccc2CCc2ccccc21 [amitriptyline]
current blocked ([1]; 50 μM, ref Wooltorton and Mathie, 1995): ~90%

CN(C)CCCN1c2ccccc2CCc2ccccc21 [imipramine]
protonated fraction ([4]; pH 6.0): 99.97% | predicted protonated fraction ([4]; pH 7.4 recording solution): 99% | time constant of block (equilibration of neutral drug) in outside-out patches (hEag1 channels [2]; bath pH 6.0, pipette pH 7.4): 182 ms | inhibition at 25 µM (hEag1 channels [2]; read-out: current inhibition in outside-out patches): ~30% | effect on proliferation rate (melanoma cells): significant reduction | voltage dependence of block (hEag1 channels [3]): strongly voltage dependent | k of exponential fit to τclose(V) (tail current deactivation) (hEag1 channels [3]; [7]): −0.039 | τ(0) of exponential fit to τclose(V) (tail current deactivation) (hEag1 channels [3]; [7]): 65.13 ms | effect on whole-cell current when added to the intracellular solution (hEag1 channels [3]; 100 μM in intracellular pH 6.4 solution (unpublished data)): no evident reduction | reduction of potency in the presence of internal TEA (hEag1 channels [3]; 200 μM internal TEA): ~50% | current blocked (hEag1 channels [3]; [8]): 39 ± 3% | τblock (hEag1 channels [3]; [8]): 86 ± 5 ms | effect of external TEA on the block (hEag1 channels [3]; 7 mM external TEA): did not affect | current blocked (hEag1 channels [3]; [9]): 77 ± 2% | τblock (hEag1 channels [3]; [9]): 35 ± 4 ms | slope of logIC50 versus difference between pHext and pHint (hEag1 channels [3]; linear fit): −0.86 | slope of linear fit of τblock^−1 versus concentration (hEag1 channels [3]; nonsaturating concentrations, 80 mV): 2.5 s^−1μM^−1 | slope of linear fit of τblock^−1 versus concentration (hEag1 channels [3]; pHext 7.4, pHint 6.4): 12.6 s^−1μM^−1 | time constant of block washout (hEag1 channels [3]; pHext 7.4, pHint 6.4): 46 ± 8 s | slope of linear fit of τblock^−1 versus concentration (hEag1 channels [3]; pHext 7.4, pHint 7.4): 3.4 s^−1μM^−1 | time constant of block washout (hEag1 channels [3]; pHext 7.4, pHint 7.4): 19 ± 6 s | slope of linear fit of τblock^−1 versus concentration (hEag1 channels [3]; pHext 7.4, pHint 8.4): 0.9 s^−1μM^−1 | time constant of block washout (hEag1 channels [3]; pHext 7.4, pHint 8.4): 6 ± 1 s | Hill coefficient of fit to τblock versus concentration (hEag1 channels [3]; whole-cell, 80 mV): 1.27 | time constant of current decay (τblock) at the IC50 concentration (hEag1 channels [3]; whole-cell, 80 mV): ~50 ms | τblock, maximum of Hill fit (hEag1 channels [3]; whole-cell, 80 mV): 86.7 ms | τblock, minimum of Hill fit (hEag1 channels [3]; whole-cell, 80 mV): 11.6 ms | fraction of the membrane electric field sensed at the binding site (hEag1 channels [3]; z = 1, fit of IC50 versus test potential): 39% | block of channels in cell-attached patches by bath application (hEag1 channels [5]): blocked | effect on current, direct application to inside-out patches (hEag1 channels [6]; 25 μM, bath pH 6.0, 80 mV): complete current suppression | time constant of block in inside-out patches (hEag1 channels [6]; bath pH 6.0, pipette pH 7.4, 80 mV): 155 ms | reversal of block on 2-s washout during the depolarization (hEag1 channels [6]; inside-out patches): fully reversed
